Bioassay records: PubChem, several laboratories
CSN inh = inhibitors of human CSN-mediated cullin deneddylation; inhibition, % at 12.5 µM; AID 651999; hit rate 0.38% among 360,000; Purified CSN, SCF-Nedd8-OG deneddylation, fluorescence polarization; Q92905;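 active = pattern-corrected inhibition above about 35%, with an unprinted fluorescence ratio check between 0.5 and 1.5, limit read from the data, passing the limit was not always enough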;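 note: 0% = enzyme with substrate and 100% = substrate without enzyme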
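test system = HEK293T-derived human Csn5 enzyme | amount = 0.24 nM Csn5 enzyme, final concentration | medium = Tris/NaCl/DTT buffer, pH 7.5 | schedule = 90 min reaction at room temperature | signal = FP | evaluation = inhibition of Csn5 cleavage, % | compound dosing = single dose of 12.5 µM compound with 0.25% DMSO | probe or stimulus = 10 nM SCFSkp2-Nedd8OG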
Neddylation inh = blocks human cullin neddylation. P61081+Q13564. TR-FRET cullin neddylation, biochemical. inhibition, % at 25 µM. hit rate 0.58% among 360,000. AID 651699; in the data active = inhibition above about 36%
TPT1 inhibitor = C. albicans TPT1 enzyme inhibition | inhibition, % at 5 µM | hit rate 0.81% among 300,000 | recombinant caTPT1, FP RNA substrate dephosphorylation | AID 1962;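 active = inhibition above the mean of all tested compounds plus 3 SD, set per screening campaign, cut at about 24% in these data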;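 note: plate controls were DMSO alone for no effect and ferristatin control at 100 nM for full effect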
Rin1 Abl inh = human Rin1-Abl interaction inhibition | inhibition, % at 7.35 µM | hit rate 0.4% among 360,000 | P00519+Q13671 | TR-FRET Rin1/Abl binding, biochemical | AID 588664; in the data active = inhibition above about 5%, passing the limit was not always enough
HNF4A DNA FP = change in binding of human HNF4 alpha to DNA. AID 1224865. P41235. activity change, % at 10 µM. hit rate 0.3% among 360,000. HNF4a-FITC DNA binding, fluorescence polarization, 1 h; in the data active = activity change above about 30%, passing the limit was not always enough
Rpn11 inh = inhibitors of human proteasome Rpn11; inhibition, % at 20 µM; AID 588493; human 26S proteasome, Ub4-pepOG fluorescence polarization; 20S core pre-blocked with epoxomicin; hit rate 0.59% among 360,000;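 active = inhibition at 20 µM, scaled to each plate's controls, above about 33%, limit read from the data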
Rpn11 inh conf = confirmation of human proteasome Rpn11 inhibitors. hit rate 29% among 1,900. inhibition, % at 20 µM. purified human 26S proteasome, Ub4-pepOG fluorescence polarization; proteasome pretreated with epoxomicin. shares compounds with Rpn11 inh
MMP-2 counter = counter-screen for RPN11 inhibitors: inhibition of human MMP-2; shares compounds with Rpn11 inh; recombinant MMP-2, FRET peptide cleavage fluorescence; inhibition, % at 20 µM; hit rate 4% among 1,900; AID 602330;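 note: human MMP-2 activated beforehand with APMA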
Thrombin FP = thrombin (bovine) inhibition counter-screen; shares compounds with Rpn11 inh; bovine thrombin cleavage of Ub4-pepOG, fluorescence polarization; inhibition, % at 20 µM; hit rate 13% among 1,900; AID 602333;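 active = mean inhibition at least 40% at 20 µM, or signal 3 deviations below plate average, so some actives read negative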;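 note: plate controls were thrombin with DMSO for no effect and buffer wells lacking thrombin for full effect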
* marks the source's active call; other numbers are inactive results; nt = no result given. The list is not random: actives were taken first. Their share in the collection is about 2.4%. Cut-off read from the data, not from the text of the source, unless noted: active = inhibition above about 40%; inactive = the rest.

SMILES	CSN inh	Neddylation inh	TPT1 inhibitor	Rin1 Abl inh	HNF4A DNA FP	Rpn11 inh	Rpn11 inh conf	MMP-2 counter	Thrombin FP
Cc1ccc(NC(=O)c2sc3nc4c(c(-c5ccco5)c3c2N)CCC4)cc1	9.9	1.8	15.1	2.4	3.5	31.9	nt	nt	nt
CO[C@H]1CN(C)C(=O)c2cc(NC(=O)c3cc(C)on3)ccc2OC[C@@H](C)N(C(=O)C2CC2)C[C@H]1C	-2.7	-2.3	nt	nt	3.3	nt	nt	nt	nt
N#C/C(=C/C1=C(N2CCOCC2)C(=C/c2ccc(Cl)cc2Cl)/CC1)C(=O)Nc1ccccc1F	31.8	-19.0	nt	2.5	26.5	41.6*	18.0	-25.4	0.3
COc1ccc(NS(=O)(=O)c2cccc(C(=O)NC3CCN(Cc4ccccc4)CC3)c2)cc1	2.8	1.1	-3.8	-1.4	-5.4	-5.3	nt	nt	nt
O=C(C[C@H]1C[C@H](C(=O)N2CCCCC2)[C@@]2(CCc3ccccc3)c3[nH]c4cc(-c5ccco5)ccc4c3CCN2C1=O)NCc1ccco1	18.9	nt	nt	-0.2	19.8	78.0*	24.6	1.1	11.2
NC(=O)c1sc2nc(-c3ccccc3)ccc2c1N	3.5	14.7	3.6	-3.0	35.1	45.2*	-10.4	-32.0	-15.4
O=C(CSCCOc1ccccc1)NCc1ccncc1	1.0	3.3	2.1	3.0	2.6	0.5	nt	nt	nt
CCCCOC(=O)Nc1nnc(CCOCC)s1	-1.4	2.7	-0.4	3.4	4.1	33.6*	-1.2	-15.0	-3.1
Cc1cccc(NC(=O)CSc2cccc3cccnc23)c1	-2.8	34.6	-0.8	1.0	2.2	10.8	nt	nt	nt
S=C(Nc1cc(Cl)ccc1Oc1ccccc1)N1CCN(c2ccccn2)CC1	-0.9	5.8	nt	3.1	7.6	35.6*	-8.1	46.5*	-3.3
Cc1csc(NC(=O)NCC2CCCC(CNC(=O)Nc3nc(C)cs3)C2)n1 (stereo not drawn)	-4.1	9.7	-0.2	3.9	1.6	-2.0	nt	nt	nt
Cn1c(CCNC(=O)c2ccc(Cl)cc2)n[nH]c1=S	1.1	0.6	-3.1	2.6	-0.3	41.4*	7.8	0.1	-2.9
CCOc1cc(/C=C2\NC(=S)N(c3c(C)n(C)n(-c4ccccc4)c3=O)C2=O)ccc1O	24.5	-27.8	23.0	-3.6	24.5	114.4*	66.9*	30.4	44.7*
Cc1cc(-c2cc(C(=O)O)c3ccccc3n2)c(C)s1	-3.4	-1.1	0.6	2.5	-1.1	36.0*	3.1	-12.6	-0.1
COc1ccc(C)cc1NC(=O)CSc1nc(=O)n(CCCN2CCOCC2)c2c1CCCC2	1.4	3.3	-1.1	-2.9	-3.0	-7.1	nt	nt	nt
CCOC1=C2CN(S(=O)(=O)c3ccc(C)cc3)[C@H](c3ccccc3)C[C@@H]2N(S(C)(=O)=O)[C@H](c2ccccc2)C1	5.2	15.3	nt	7.9	13.6	47.8*	28.3	-11.0	19.3
CC(=O)NCCC(=O)Nc1ccc(F)cc1C	-2.1	1.9	-1.4	0.6	21.5	114.1*	-11.0	-45.7	0.1
N#C/C(=C(/O)COC(=O)COc1cccc(Br)c1)c1nc2ccccc2[nH]1	1.6	-72.6	18.4	-13.9	17.8	41.7*	37.0	-12.4	25.3
COc1cccc(SCc2noc(C(=O)NC(C)C)c2C(=O)NC(C)C)c1	-1.2	-7.7	-0.3	3.1	5.0	-1.7	nt	nt	nt
COc1cccc(NC(=S)N(CCN(C)C)C(C)c2ccncc2)c1 (stereo not drawn)	5.9	-7.5	-1.5	2.1	6.0	-4.0	nt	nt	nt
COc1cc(-c2ccc(Nc3ccccc3C(=O)O)c(OC)c2)ccc1Nc1ccccc1C(=O)O	46.2	12.4	nt	0.7	-28.8	47.7*	41.0*	72.1*	-29.1
CN(C)NC(=O)c1ccsc1NC(=O)c1ccc(S(=O)(=O)N(C)C)cc1	2.6	9.1	-3.6	-1.9	6.2	2.6	nt	nt	nt
COc1ccc(Nc2nc(-c3cccs3)cs2)c(OC)c1	-3.2	-1.7	1.3	-0.4	9.9	30.1*	-15.2	-10.6	-7.4
